Source: PubChem BioAssay
DDE Tn7 FP inh = inhibitors of Tn7 peptide binding to human fibrin DD(E); inhibition, % at 8.3 µM; FP displacement of FITC-Tn7 peptide from fibrin DD(E); 0% = median of compound wells per plate; 370,000 compounds, 0.13% hits; P02675;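 active means inhibition above the mean of compounds falling within the control limits plus 3 SD of them, cut at about 14% in these data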;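 further: 0% = plate median of compound wells and 100% = 10 µM Aha-Tn7 peptide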
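Measure: % inhibition scaled between sample-field median and high-control FP; Test system: human fibrin DD(E); Quantity: 2 µM final DD(E) protein; Doses: one dose, 8.3 µM nominal; Schedule: compound with protein 10 min, then 3 h after probe, room temperature; Detection: fluorescence polarization; Medium: Tris buffer with calcium and detergent, pH 7.8.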
Tn6 DDE FP = disrupts Tn6 cyclic peptide binding to fibrin D-Dimer-E complex; inhibition, % at 8.3 µM; 370,000 compounds, 0.21% hits; Fibrin DD(E) TRITC-Tn6 fluorescence polarization displacement;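 active means inhibition above a per-campaign cutoff: mean of compounds within control limits plus 3 SD, cut at about 15% in these data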;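 further: 0% = median of all compound wells on the plate and 100% = blocking peptide control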
GRK2 aptamer HTS = human GRK2 inhibition via aptamer displacement | 330,000 compounds, 0.59% hits | AID 488847 | bead flow cytometry, FAM-aptamer displacement from GRK2 | inhibition of aptamer binding, % at 10 µM;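 active means inhibition of aptamer binding above 40%, roughly 3 SD of noise, on plates passing a quality check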;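 further: median bead fluorescence of bound FAM aptamer so fluorescent compounds give negative values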
ABCB1 inh = blocks JC-1 efflux by human ABCB1 transporter | AID 1326 | inhibition, % at 6.6 µM | CCRF-Adr cells, flow cytometry | 190,000 compounds, 0.067% hits; in the data active means inhibition above about 40%;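 further: 0% = vehicle and 100% = reference inhibitor; higher value means more JC-1 retained so stronger ABCB1 efflux block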
ABCG2 block = inhibitors of human ABCG2 transporter, ABCB1 counter-screen; Q9UNQ0; IgMXP3 cells, JC-1 efflux, flow cytometry; inhibition, % at 6.6 µM; 190,000 compounds, 0.1% hits;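 active means inhibition above 80%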;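 further: 0% = DMSO and 100% = nicardipine control wells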
Target sequence (Q9UNQ0 whole entry, looked up): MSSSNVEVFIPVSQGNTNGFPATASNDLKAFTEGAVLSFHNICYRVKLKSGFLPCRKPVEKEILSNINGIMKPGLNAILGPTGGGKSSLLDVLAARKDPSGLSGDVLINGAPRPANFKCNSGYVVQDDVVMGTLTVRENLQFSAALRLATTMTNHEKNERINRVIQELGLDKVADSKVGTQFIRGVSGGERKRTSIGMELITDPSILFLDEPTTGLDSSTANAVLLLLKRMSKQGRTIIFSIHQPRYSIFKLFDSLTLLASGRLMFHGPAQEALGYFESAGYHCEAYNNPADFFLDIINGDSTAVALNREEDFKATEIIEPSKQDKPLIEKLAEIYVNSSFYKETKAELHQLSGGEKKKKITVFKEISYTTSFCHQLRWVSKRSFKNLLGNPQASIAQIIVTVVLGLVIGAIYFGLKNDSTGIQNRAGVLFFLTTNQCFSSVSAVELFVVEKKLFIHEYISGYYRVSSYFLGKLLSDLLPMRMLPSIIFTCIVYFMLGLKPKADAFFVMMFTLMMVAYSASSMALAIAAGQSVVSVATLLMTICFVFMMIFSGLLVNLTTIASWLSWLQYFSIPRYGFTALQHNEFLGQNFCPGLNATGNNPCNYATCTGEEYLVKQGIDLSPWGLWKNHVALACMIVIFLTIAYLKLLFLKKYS
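Incubation: cells with compound and JC-1, 10 min at 25 °C, rotating, no wash / Test system: IgMXP3 (ABCG2) plus far-red-tagged CCRF-Adr (ABCB1) cells / Compound dosing: one concentration, 6.6 µM final / Also added: JC-1 fluorescent substrate / Evaluation: efflux inhibition in percent versus controls / Detection: flow cytometry, 530 nm JC-1 signal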
Insulin prom up = MIN6 insulin promoter up-regulation. 190,000 compounds, 0.3% hits. MIN6 insulin promoter-GFP reporter, high-content imaging; active compounds read high. z-score at 5 µM. AID 1625;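 active means z-score above 3 at 5 µM with at least 500 cells counted in the well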
GRK2 CP1 = confirmation of human GRK2 inhibitors displacing RNA aptamer | 2,000 compounds, 4% hits | shares compounds with GRK2 aptamer HTS | bead-bound GRK2, FAM-aptamer displacement, flow cytometry | aptamer displacement, % at 10 µM | AID 504451;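 active means aptamer displacement above 40%, near three times the noise of non-fluorescent compounds, on plates passing quality checks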;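 further: negative values mostly reflect intrinsic compound fluorescence rather than true enhancement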
Aptamer quench = counter-screen for GRK2 aptamer inhibitors: fluorescent aptamer quenchers | shares compounds with GRK2 aptamer HTS | Fluorescent RNA aptamer beads, quenching, flow cytometry; active compounds read high | fluorescence change (kMESF span), kMESF (no concentration beside the values) | 110 tested, under 10 active | AID 504521;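 active means compounds whose bead fluorescence drops by more than 37 kMESF across the dose range, marking them as dye quenchers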
Aptamer quench SP = quenches fluorescent RNA aptamer, GRK2 hit artifact; shares compounds with GRK2 aptamer HTS; fluorescence response (% of DMSO), % at 10 µM; 2,000 tested, under 10 active; Carboxyfluorescein RNA aptamer on beads, flow cytometry quenching; active compounds read low; AID 504580;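 active means compounds that quench the bead-bound fluorescent RNA probe, cutting fluorescence to under half of the solvent control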;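 further: counterscreen run without GRK2 so only probe quenching by compound is measured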
GRK2 confirm 2 = human GRK2 inhibition confirmation, cherry pick 2; inhibition of aptamer binding, % at 10 µM; 360 tested, under 10 active; bead-bound GRK2, FAM-aptamer displacement, flow cytometry; shares compounds with GRK2 aptamer HTS;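 active means inhibition of aptamer binding above 40%, about triple the noise seen with nonglowing compounds, on plates passing quality control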;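 further: negative values mostly come from compounds that fluoresce themselves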
FAM quench SP = quenches fluorescent RNA aptamer, GRK2 hit artifact | AID 588494 | fluorescence response vs DMSO, % at 10 µM | carboxyfluorescein RNA aptamer beads, flow cytometry quenching; active compounds read low | 360 tested, under 10 active | shares compounds with GRK2 aptamer HTS;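 active means response vs DMSO under 50%, meaning signal dropped by over half, treated as fluorescence quencher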;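 further: labelled aptamer on streptavidin beads without GRK2 as a quench counter-screen; 100% = bead fluorescence of DMSO wells and lower means quenching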
The depositor's hits bear a star. Compounds with a hit are over-represented: about 0.99% of the library has one in this group of screens.

Screening O=S(=O)(c1ccc(F)cc1)N1CCCNCC1 returned DDE Tn7 FP inh -2, Tn6 DDE FP 3, GRK2 aptamer HTS 0, GRK2 CP1 -13 and Aptamer quench SP 104.
For CCCCCOc1ccc(CSc2n[nH]c(C)n2)cc1 the results were DDE Tn7 FP inh -3, Tn6 DDE FP -7, GRK2 aptamer HTS 2, ABCB1 inh -1, ABCG2 block 13 and Insulin prom up 0.45.
Screening CCN(CC)c1ccc(C=Nn2c(-c3ccc(F)cc3)n[nH]c2=S)c(O)c1 returned DDE Tn7 FP inh -1 and Tn6 DDE FP 3.
For CCc1nc2c(OCc3cc(Cl)cc(Cl)c3)cccn2c1N(C)C(=O)c1ccc(C)cc1 the results were DDE Tn7 FP inh 6 and Tn6 DDE FP 0.
`Cc1cccc(C)c1NC(=O)COC(=O)CNC(=O)C1CCCCC1` gave DDE Tn7 FP inh -11, Tn6 DDE FP -8, GRK2 aptamer HTS 95*, GRK2 CP1 0 and Aptamer quench SP 98.
For COc1ccc(/C=N/NC(=O)c2ccccc2)cc1CN1CCN(c2ccc(F)cc2)CC1 the results were DDE Tn7 FP inh -4, Tn6 DDE FP -3, GRK2 aptamer HTS 0, ABCB1 inh 6, ABCG2 block 2 and Insulin prom up -0.08.
For N#CCCN(C(=O)COC(=O)c1cc(=O)[nH]c2ccccc12)c1ccccc1 the results were DDE Tn7 FP inh 6, Tn6 DDE FP 0, GRK2 aptamer HTS 45*, GRK2 CP1 -1 and Aptamer quench SP 101.
Screening CCOC(=O)N1CCN(C(=O)C[C@H]2C[C@@]3(C(=O)OCC)CCCC4=C3N(CCC4)C2=O)CC1 returned DDE Tn7 FP inh 0 and Tn6 DDE FP 1.
O=C(COC(=O)c1cc(=O)[nH]c2ccccc12)NC(=O)c1ccccc1 was read as DDE Tn7 FP inh 3, Tn6 DDE FP 5, GRK2 aptamer HTS 68*, GRK2 CP1 -3 and Aptamer quench SP 110.
COC(=O)C1=C(C)N(Cc2cccc(C(F)(F)F)c2)C(=NCC2CC2)NC1c1cccc(F)c1 (centres undefined) was read as DDE Tn7 FP inh -8 and Tn6 DDE FP -1.
CCN(CC)CCCNC(=O)CNC(=O)c1nn(-c2ccc(OC)cc2)c(=O)c2ccccc12 was read as DDE Tn7 FP inh -7, Tn6 DDE FP 3, GRK2 aptamer HTS 0, ABCB1 inh 0, ABCG2 block 0 and Insulin prom up 0.19.
For C=CC[C@H]1c2ccccc2[C@H]2N3N=Cc4ccccc4[C@H]3[C@H](CCc3ccccc3)C(=O)N2N1C(=O)c1ccccc1 the results were DDE Tn7 FP inh -2 and Tn6 DDE FP -3.
CC(C)(C)C(=O)NC1CCCCN(Cc2ccc(Cl)cc2)C1=O (centres undefined) was read as DDE Tn7 FP inh -5 and Tn6 DDE FP 4.
Screening Cc1ccc(C(=O)NCCCNCCCNC(=O)c2ccc(C)nc2)cn1 returned DDE Tn7 FP inh -4, Tn6 DDE FP 0, GRK2 aptamer HTS 45*, ABCB1 inh 1, ABCG2 block 2, GRK2 CP1 0 and Aptamer quench SP 98.
`O=C(COC(=O)C1(c2ccc(Cl)cc2)CCCC1)NCc1ccco1` gave DDE Tn7 FP inh -2, Tn6 DDE FP -6, GRK2 aptamer HTS 6, ABCB1 inh 2, ABCG2 block 9, Insulin prom up -0.32, GRK2 CP1 2 and Aptamer quench SP 105.
Screening N#C/C(=C(/O)CN1CCN(c2ccccc2F)CC1)c1nc(-c2ccc(Cl)cc2)cs1 returned DDE Tn7 FP inh 4, Tn6 DDE FP -18, GRK2 aptamer HTS 4, ABCB1 inh 0 and ABCG2 block 2.
O=C(NCc1ccccc1CN1CCCC1)C1CCN(C(=O)c2ccc(F)cc2)CC1 was read as DDE Tn7 FP inh -4, Tn6 DDE FP 5, GRK2 aptamer HTS 69*, GRK2 CP1 -46 and Aptamer quench SP 120.
For Cc1ccc(S(=O)(=O)CCC(=O)NC2CCCCC2)cc1 the results were DDE Tn7 FP inh -1, Tn6 DDE FP 8 and GRK2 aptamer HTS 0.
Screening O=[N+]([O-])c1ccccc1NCCNS(=O)(=O)c1ccc(Cl)cc1 returned DDE Tn7 FP inh -1, Tn6 DDE FP -2, GRK2 aptamer HTS 3, ABCB1 inh 1, ABCG2 block 13 and Insulin prom up 1.5.
`Cc1c(C#N)c(NC(=O)CCl)n(Cc2ccccc2)c1C` gave DDE Tn7 FP inh -2, Tn6 DDE FP -4, GRK2 aptamer HTS 3, ABCB1 inh 0, ABCG2 block 1 and Insulin prom up -1.2.
CCCCc1c(-c2ccccc2OC)ncn1Cc1cc(F)cc(F)c1 was read as DDE Tn7 FP inh 4 and Tn6 DDE FP 2.
Screening C=C[C@H]1[C@H](OC2OC(CO)C(O)C(O)C2O)OC=C(C(=O)OC)[C@H]1C[C@H]1CC(=O)C[C@H](CC(=O)CCc2ccc(O)cc2)O1 (some centres undefined) returned GRK2 aptamer HTS 97*, GRK2 CP1 3 and Aptamer quench SP 97.
`Cc1ccc(S(=O)(=O)N(C)[C@H]2C[C@H]3c4cc(-c5ccccc5C)ccc4CCN3C[C@H]2[C@H](C)O)cc1` gave DDE Tn7 FP inh 2 and Tn6 DDE FP -1.
`CCN(CC)CCNC(=O)CNC(=O)c1nn(-c2ccc(OC)c(OC)c2)c(=O)c2ccccc12` gave DDE Tn7 FP inh 3, Tn6 DDE FP 1, GRK2 aptamer HTS 0, GRK2 CP1 1 and Aptamer quench SP 99.
`NC(=O)c1ccsc1NC(=O)CS(=O)(=O)c1ccccc1` gave DDE Tn7 FP inh -2, Tn6 DDE FP -6, GRK2 aptamer HTS 0, GRK2 confirm 2 9 and FAM quench SP 98.
